Reference: ChEMBL document CHEMBL1158122, “Anti-inflammatory, anti-tumor-promoting, and cytotoxic activities of constituents of marigold (Calendula officinalis) flowers” (J Nat Prod, 2006)

Legend:
UACC-62 = experiment: Cytotoxicity against human UACC-62 cells after 48 hrs by SRB assay; type: functional; conditions: UACC-62, 48 h
How it was run: (§1)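 Tested in the NCI panel of 60 human tumour cell lines covering lung, colon, melanoma, renal, ovarian, breast and leukaemia. At least five concentrations were run in 10-fold dilutions starting from 10^-4 M. Exposure was continuous for 48 h. Growth or viability was estimated by sulforhodamine B protein staining, and GI50 values were reported.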

EKVX = experiment: Cytotoxicity against human EKVX cells after 48 hrs by SRB assay; type: functional
T47D = experiment: Cytotoxicity against human T47D cells after 48 hrs by SRB assay; type: functional; how it was run: as §1
Malme-3M = experiment: Cytotoxicity against human MALME-3M cells after 48 hrs by SRB assay; type: functional
K562 = experiment: Cytotoxicity against human K-562 cells after 48 hrs by SRB assay; type: functional; conditions: K562, 48 h
SW-620 = experiment: Cytotoxicity against human SW620 cells after 48 hrs by SRB assay; type: functional; conditions: SW-620, 48 h
HL-60 = experiment: Cytotoxicity against human HL-60 cells after 48 hrs by SRB assay; type: functional; conditions: HL-60, 48 h
NCI-H23 = experiment: Cytotoxicity against human NCI-H23 cells after 48 hrs by SRB assay; type: functional; conditions: NCI-H23, 48 h
[1] = Cytotoxicity against human Raji cells assessed as cell viability at 100 molar ratio; type: cell-based; conditions: read-out: Activity
How it was run: (§2)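 Raji cells were treated with 32 pmol TPA to induce EBV early antigen activation. The test agent was added at 10, 100, 500 or 1000 mol ratio relative to TPA, and Raji cell viability was measured alongside EA activation.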

NCI/ADR-RES = experiment: Cytotoxicity against human NCI/ADR-RES cells after 48 hrs by SRB assay; type: functional
SF-268 = experiment: Cytotoxicity against human SF-268 cells after 48 hrs by SRB assay; type: functional; conditions: SF-268, 48 h
[2] = Cytotoxicity against human Hs 578T cells after 48 hrs by SRB assay; type: functional
IGROV-1 = experiment: Cytotoxicity against human IGROV1 cells after 48 hrs by SRB assay; type: functional; conditions: IGROV-1, 48 h
HCC 2998 = experiment: Cytotoxicity against human HCC2998 cells after 48 hrs by SRB assay; type: functional; conditions: HCC 2998, 48 h
Raji [3] = experiment: Inhibition of TPA-induced EBV-early antigen activation in human Raji cells at 1000 molar ratio relative to TPA; type: cell-based; parameters: scale not given: the % may be the effect or the level left; conditions: human gammaherpesvirus 4
NCI-H226 = experiment: Cytotoxicity against human NCI-H226 cells after 48 hrs by SRB assay; type: functional; conditions: NCI-H226, 48 h
ACHN = experiment: Cytotoxicity against human ACHN cells after 48 hrs by SRB assay; type: functional
[4] = Cytotoxicity against human SK MEL28 cells after 48 hrs by SRB assay; type: functional; conditions: SK-MEL-28, 48 h
Raji [5] = experiment: Inhibition of TPA-induced EBV-early antigen activation in human Raji cells at 10 molar ratio relative to TPA; type: cell-based; parameters: scale not given: the % may be the effect or the level left; conditions: human gammaherpesvirus 4
MCF7 = experiment: Cytotoxicity against human MCF7 cells after 48 hrs by SRB assay; type: functional; conditions: MCF7, 48 h
A549 = experiment: Cytotoxicity against human A549 cells after 48 hrs by SRB assay; type: functional; conditions: A549, 48 h
MDA-MB-435 = experiment: Cytotoxicity against human MDA-MB-435 cells after 48 hrs by SRB assay; type: functional; conditions: MDA-MB-435, 48 h
PC-3 = experiment: Cytotoxicity against human PC-3 cells after 48 hrs by SRB assay; type: functional; conditions: PC-3, 48 h
HT-29 = experiment: Cytotoxicity against human HT-29 cells after 48 hrs by SRB assay; type: functional; conditions: HT-29, 48 h
SK-MEL-2 = experiment: Cytotoxicity against human SK-MEL-2 cells after 48 hrs by SRB assay; type: functional; conditions: SK-MEL-2, 48 h
LOX IMVI = experiment: Cytotoxicity against human LOX IMVI cells after 48 hrs by SRB assay; type: functional
HCT-15 = experiment: Cytotoxicity against human HCT-15 cells after 48 hrs by SRB assay; type: functional; conditions: HCT-15, 48 h
NCI-H322M = experiment: Cytotoxicity against human NCI-H322M cells after 48 hrs by SRB assay; type: functional
OVCAR-3 = experiment: Cytotoxicity against human OVCAR-3 cells after 48 hrs by SRB assay; type: functional; conditions: OVCAR-3, 48 h
OVCAR-8 = experiment: Cytotoxicity against human OVCAR8 cells after 48 hrs by SRB assay; type: functional; conditions: OVCAR-8, 48 h
COLO 205 = experiment: Cytotoxicity against human COLO205 cells after 48 hrs by SRB assay; type: functional; conditions: COLO 205, 48 h
UO-31 = experiment: Cytotoxicity against human UO-31 cells after 48 hrs by SRB assay; type: functional; conditions: UO-31, 48 h; how it was run: as §1
UACC-257 = experiment: Cytotoxicity against human UACC-257 cells after 48 hrs by SRB assay; type: functional; conditions: UACC-257, 48 h; how it was run: as §1
NCI-H460 = experiment: Cytotoxicity against human NCI-H460 cells after 48 hrs by SRB assay; type: functional; conditions: NCI-H460, 48 h
SK-MEL-5 = experiment: Cytotoxicity against human SK-MEL-5 cells after 48 hrs by SRB assay; type: functional; conditions: SK-MEL-5, 48 h
RXF 393 = experiment: Cytotoxicity against human […] cells after 48 hrs by SRB assay; type: functional; conditions: RXF 393, 48 h
CAKI-1 = experiment: Cytotoxicity against human Caki-1 cells after 48 hrs by SRB assay; type: functional; conditions: CAKI-1, 48 h
[6] = Cytotoxicity against human Raji cells assessed as cell viability at 1000 molar ratio; type: cell-based; conditions: read-out: Activity; how it was run: as §2
BT-549 = experiment: Cytotoxicity against human BT-549 cells after 48 hrs by SRB assay; type: functional; conditions: BT-549, 48 h
[7] = Inhibition of TPA-induced EBV-early antigen activation in human Raji cells relative to TPA; type: cell-based, human gammaherpesvirus 4
SN12C = experiment: Cytotoxicity against human SN12C cells after 48 hrs by SRB assay; type: functional
SNB-19 = experiment: Cytotoxicity against human SNB-19 cells after 48 hrs by SRB assay; type: functional; conditions: SNB-19, 48 h
HOP-92 = experiment: Cytotoxicity against human HOP-92 cells after 48 hrs by SRB assay; type: functional; conditions: HOP-92, 48 h
KM12 = experiment: Cytotoxicity against human KM12 cells after 48 hrs by SRB assay; type: functional; conditions: KM12, 48 h
786-0 = experiment: Cytotoxicity against human 786-0 cells after 48 hrs by SRB assay; type: functional; conditions: 786-0, 48 h
MOLT-4 = experiment: Cytotoxicity against human MOLT-4 cells after 48 hrs by SRB assay; type: functional; conditions: MOLT-4, 48 h
OVCAR-5 = experiment: Cytotoxicity against human OVCAR5 cells after 48 hrs by SRB assay; type: functional; conditions: OVCAR-5, 48 h
TK-10 = experiment: Cytotoxicity against human TK-10 cells after 48 hrs by SRB assay; type: functional; conditions: TK-10, 48 h; how it was run: as §1
[8] = Cytotoxicity against human HCT 116 cells after 48 hrs by SRB assay; type: functional; conditions: HCT-116, 48 h
SF-295 = experiment: Cytotoxicity against human SF-295 cells after 48 hrs by SRB assay; type: functional; conditions: SF-295, 48 h
HOP-62 = experiment: Cytotoxicity against human HOP-62 cells after 48 hrs by SRB assay; type: functional; conditions: HOP-62, 48 h
[9] = Cytotoxicity against human Raji cells assessed as cell viability at 500 molar ratio; type: cell-based; conditions: read-out: Activity; how it was run: as §2
Mus musculus = experiment: Antiinflammatory activity against TPA-induced ear edema in mouse; type: functional
How it was run: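 Specific-pathogen-free female ICR mice were housed five per cage at 24 ± 2 °C. Inflammation was induced on the ear with TPA at 1 µg/ear, and the test agent was applied per ear. Ear edema inhibition was expressed as ID50 in mg per ear.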

Raji [10] = experiment: Inhibition of TPA-induced EBV-early antigen activation in human Raji cells at 500 molar ratio relative to TPA; type: cell-based; parameters: scale not given: the % may be the effect or the level left; conditions: human gammaherpesvirus 4
MDA-MB-231 = experiment: Cytotoxicity against human MDA-MB-231 cells after 48 hrs by SRB assay; type: functional; conditions: MDA-MB-231, 48 h
Raji [11] = experiment: Inhibition of TPA-induced EBV-early antigen activation in human Raji cells at 100 molar ratio relative to TPA; type: cell-based; parameters: scale not given: the % may be the effect or the level left; conditions: human gammaherpesvirus 4
[12] = Cytotoxicity against human Raji cells assessed as cell viability at 10 molar ratio; type: cell-based; conditions: read-out: Activity; how it was run: as §2
NCI-H522 = experiment: Cytotoxicity against human NCI-H522 cells after 48 hrs by SRB assay; type: functional; conditions: NCI-H522, 48 h

CCCCOC(=O)[C@H]1O[C@@H](O[C@H]2CC[C@]3(C)[C@H]4CC=C5[C@@H]6CC(C)(C)CC[C@]6(C(=O)O)CC[C@@]5(C)[C@]4(C)CC[C@H]3C2(C)C)[C@H](O[C@@H]2O[C@H](CO)[C@@H](O)[C@H](O)[C@H]2O)[C@@H](O[C@@H]2O[C@H](CO)[C@H](O)[C@H](O)[C@H]2O)[C@@H]1O
GI50 (UACC-62): 20.9 µM | GI50 (EKVX): 24.4 µM | GI50 (T47D): 48 µM | GI50 (Malme-3M): 17.8 µM | GI50 (K562): 23.2 µM | GI50 (SW-620): 36.6 µM | GI50 (HL-60): 22.3 µM | GI50 (NCI-H23): 22.8 µM | viability at 100 molar ratio [1]: > 80% | GI50 (NCI/ADR-RES): 74 µM | GI50 (SF-268): 27.7 µM | GI50 [2]: 38 µM | GI50 (IGROV-1): > 100 µM | GI50 (HCC 2998): 21.8 µM | Activity (Raji [3]): 11% | GI50 (NCI-H226): 29.2 µM | GI50 (ACHN): 20.6 µM | GI50 [4]: 26.7 µM | Activity (Raji [5]): 100% | GI50 (MCF7): 38.4 µM | GI50 (A549): 34.1 µM | GI50 (MDA-MB-435): 30.6 µM | GI50 (PC-3): 34.7 µM | GI50 (HT-29): 34.2 µM | GI50 (SK-MEL-2): 40.9 µM | GI50 (LOX IMVI): 18 µM | GI50 (HCT-15): 20.9 µM | GI50 (NCI-H322M): 19 µM | GI50 (OVCAR-3): > 100 µM | GI50 (OVCAR-8): 66.8 µM | GI50 (COLO 205): 20.1 µM | GI50 (UO-31): 49.2 µM | GI50 (UACC-257): 26.2 µM | GI50 (NCI-H460): 33.3 µM | GI50 (SK-MEL-5): 33.1 µM | GI50 (RXF 393): 58.5 µM | GI50 (CAKI-1): 33.4 µM | viability at 1000 molar ratio [6]: 70% | GI50 (BT-549): 21.5 µM | IC50 [7]: 473 molar ratio | GI50 (SN12C): 21.8 µM | GI50 (SNB-19): 22.5 µM | GI50 (HOP-92): 33.2 µM | GI50 (KM12): 30.8 µM | GI50 (786-0): 26.2 µM | GI50 (MOLT-4): 7.77 µM | GI50 (OVCAR-5): 28.8 µM | GI50 (TK-10): 33.3 µM | GI50 [8]: 20.6 µM | GI50 (SF-295): 26 µM | GI50 (HOP-62): 19.4 µM | viability at 500 molar ratio [9]: > 80% | ID50 (Mus musculus): 0.06 mg | Activity (Raji [10]): 49.3% | GI50 (MDA-MB-231): 14.5 µM | Activity (Raji [11]): 71% | viability at 10 molar ratio [12]: > 80% | GI50 (NCI-H522): 43.9 µM
